Compound activity deposited in PubChem by The Scripps Research Institute Molecular Screening Center.
A selection: hits, their analogues and other compounds. The true share with any hit is near 1.8%.
CHRM4 antagonist = human M4 muscarinic receptor antagonists, primary screen, CHO cells, Fluo-8 calcium fluorescence; Muscarinic acetylcholine receptor M4 (Homo sapiens), P08173; CHO-hM4 cells, ACh EC80; inhibition, % at 3 µM; 360,000 tested, 0.73% active;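 active means inhibition above its plate's cutoff, the mean inhibition of sample wells plus 3 SD, cut at about 27% in these data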
M5 ag = human M5 muscarinic receptor agonists, primary screen, CHO-K1 cells, Fluo-8 calcium fluorescence. Muscarinic acetylcholine receptor M5 (Homo sapiens), P08912. CHO-K1 hM5 cells; 0% DMSO wells, 100% maximal acetylcholine response. activation, % at 3 µM. 360,000 tested, 0.19% active. AID 624037, 2012;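 active means activation above the run's mean over test compounds plus 3 SD, cut at about 23% in these data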;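 further: signal is peak over basal fluorescence ratio across the kinetic read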
Target sequence (P08912 whole entry, looked up): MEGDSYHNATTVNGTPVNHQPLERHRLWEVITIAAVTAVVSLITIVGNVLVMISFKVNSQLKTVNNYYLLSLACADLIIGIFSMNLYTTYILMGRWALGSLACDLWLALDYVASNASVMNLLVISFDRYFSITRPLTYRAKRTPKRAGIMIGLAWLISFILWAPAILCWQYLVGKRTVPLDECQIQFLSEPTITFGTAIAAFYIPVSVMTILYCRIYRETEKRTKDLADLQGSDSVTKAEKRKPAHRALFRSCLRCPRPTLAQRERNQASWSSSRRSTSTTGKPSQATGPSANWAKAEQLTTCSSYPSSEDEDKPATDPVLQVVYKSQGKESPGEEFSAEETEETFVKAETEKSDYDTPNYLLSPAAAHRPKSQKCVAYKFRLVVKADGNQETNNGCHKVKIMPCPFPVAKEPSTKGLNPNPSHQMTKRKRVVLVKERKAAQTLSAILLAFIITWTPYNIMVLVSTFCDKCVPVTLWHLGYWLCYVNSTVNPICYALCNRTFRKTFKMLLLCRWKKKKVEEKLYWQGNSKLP
M5 PAM = human M5 muscarinic receptor positive allosteric modulators, primary screen, CHO-K1 cells, Fluo-8 calcium fluorescence; CHO-K1 hM5, ACh EC20 PAM; 0% = ACh EC20, 100% = ACh EC100; activation, % at 3 µM; 360,000 tested, 0.3% active; AID 624038, 2012;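 active means activation above the run cutoff, the mean activation of all test compounds plus 3 SD, cut at about 18% in these data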
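system = human M5 receptor in CHO-K1 cells | compound = one concentration, 3 µM final (nominal) | schedule = Post-acetylcholine fluorescence recording 140 s | signal = Fluo-8 calcium dye fluorescence, kinetic read | benchmarks = low control EC20 acetylcholine (0%), high control EC100 acetylcholine (100%) | repeats = singlicate, one well per test compound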
M5 antag = human M5 muscarinic receptor antagonists, primary screen, CHO cells, Fluo-8 calcium fluorescence; Muscarinic acetylcholine receptor M5 (Homo sapiens), P08912; CHO-hM5 cells, ACh EC80; inhibition, % at 3 µM; 360,000 tested, 0.59% active;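 active means inhibition above a per-plate cutoff, the mean of that plate's test compounds plus 3 SD, cut at about 27% in these data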
CHRM4 agonist = human M4 muscarinic receptor agonists, primary screen, CHO-K1 cells, Fluo-8 calcium fluorescence; CHO-K1 hM4/Gqi5; vehicle 0%, full acetylcholine response 100%; 360,000 tested, 0.14% active; activation, % at 3 µM;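 active means activation above the run mean over all test wells plus 3 SD, cut at about 32% in these data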;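 further: peak over basal fluorescence ratio per well then scaled between controls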
CHRM4 PAM = human M4 muscarinic receptor positive allosteric modulators, primary screen, CHO-K1 cells, Fluo-8 calcium fluorescence. Muscarinic acetylcholine receptor M4 (Homo sapiens), P08173. CHO-K1 hM4/Gqi5, ACh EC20; 0% = ACh EC20, 100% = maximal ACh. activation, % at 3 µM. 360,000 tested, 0.4% active;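 active means activation above its plate's cutoff, the mean activation of sample wells plus 3 SD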
Hits are given with their value.

Screening CCOc1cc(-c2noc(N)c2C#N)cc(OCC)c1OCC returned CHRM4 antagonist inactive, M5 ag inactive, M5 PAM inactive, M5 antag inactive, CHRM4 agonist inactive and CHRM4 PAM inactive.
For Cc1nnc(SCc2nnc(-c3cccs3)o2)n1Cc1ccccc1 the results were CHRM4 antagonist inactive, M5 ag inactive, M5 PAM inactive, M5 antag inactive, CHRM4 agonist inactive and CHRM4 PAM inactive.
`CCOC(=O)N1CCN(C(=O)CSCC(=O)Nc2nc(-c3ccc(-c4ccccc4)cc3)cs2)CC1` gave CHRM4 antagonist inactive, M5 ag inactive, M5 PAM inactive, M5 antag 44.2, CHRM4 agonist inactive and CHRM4 PAM inactive.
For Cc1ccnc(NS(=O)(=O)c2ccc(NC(=O)C3CC3)cc2)n1 the results were CHRM4 antagonist inactive, M5 ag inactive, M5 PAM inactive, M5 antag inactive, CHRM4 agonist inactive and CHRM4 PAM inactive.
`COC1=CCC2([N+](=O)[O-])CN(CCO)CC1([N+](=O)[O-])C2` (configuration not stated) gave CHRM4 antagonist inactive, M5 ag inactive, M5 PAM 19.0, M5 antag inactive, CHRM4 agonist inactive and CHRM4 PAM inactive.
Cc1ccc(N=N/C(=C\O)C(=O)c2ccc(Cl)cc2)cc1 was read as CHRM4 antagonist inactive, M5 ag inactive, M5 PAM inactive, M5 antag inactive, CHRM4 agonist inactive and CHRM4 PAM inactive.
For CC(NC(=O)CCNS(=O)(=O)c1ccccc1)c1ccccc1 (configuration not stated) the results were CHRM4 antagonist inactive, M5 ag inactive, M5 PAM inactive, M5 antag inactive, CHRM4 agonist inactive and CHRM4 PAM 22.
For COC(=O)N1C(=O)[C@](c2ccc(Cl)cc2)(C(C)C)N1C(=O)OC the results were CHRM4 antagonist inactive, M5 ag inactive, M5 PAM inactive, M5 antag inactive, CHRM4 agonist inactive and CHRM4 PAM inactive.
Screening CN1C[C@@H]2C(c3ccccc3)C3(c4cccnc4)CC2(C3)[C@H]1c1ccccc1 (some centres not stated) returned CHRM4 antagonist 57, M5 ag inactive, M5 PAM inactive, M5 antag 31, CHRM4 agonist inactive and CHRM4 PAM inactive.
Cc1ccnc(Nc2nc(-c3ccccc3)cs2)c1 was read as CHRM4 antagonist inactive, M5 ag inactive, M5 PAM 22, M5 antag inactive, CHRM4 agonist inactive and CHRM4 PAM inactive.
Screening Cc1ccccc1C1c2[nH]c3ccccc3c2CCN1CCCn1cccn1 (configuration not stated) returned CHRM4 antagonist 61, M5 ag inactive, M5 PAM inactive, M5 antag inactive, CHRM4 agonist inactive and CHRM4 PAM inactive.
Screening COc1cc(C)ccc1S(=O)(=O)NC(=O)C1(C)CCN1C(=O)Cc1ccc(C(C)(C)C)cc1 (configuration not stated) returned CHRM4 antagonist inactive, M5 ag inactive, M5 PAM inactive, M5 antag inactive, CHRM4 agonist inactive and CHRM4 PAM inactive.
`O=C(Nc1cccc(Br)c1)c1ccc2c(c1)SC1=NS(=O)(=O)CCN12` gave CHRM4 antagonist inactive, M5 ag inactive, M5 PAM inactive, M5 antag inactive, CHRM4 agonist inactive and CHRM4 PAM 23.
`CC(=O)Nc1ccc(CN2C(=O)C(CCc3ccccc3)ON=C2c2cnccn2)cc1` (configuration not stated) gave CHRM4 antagonist inactive, M5 ag inactive, M5 PAM inactive, M5 antag inactive, CHRM4 agonist inactive and CHRM4 PAM inactive.
CCCCNC(=O)C1(C)CCN1C(=O)c1cc(C)n(C(C)(C)C)n1 (configuration not stated) was read as CHRM4 antagonist inactive, M5 ag inactive, M5 PAM inactive, M5 antag inactive, CHRM4 agonist inactive and CHRM4 PAM inactive.
Cc1ccc(NC(=O)c2ccc(-n3cncn3)c([N+](=O)[O-])c2)cc1 was read as CHRM4 antagonist inactive, M5 ag inactive, M5 PAM inactive, M5 antag inactive, CHRM4 agonist inactive and CHRM4 PAM inactive.
`CCCCC(=O)N(C)c1c(CC)nc2c(OCc3cccc(Cl)c3)cccn12` gave CHRM4 antagonist inactive, M5 ag inactive, M5 PAM inactive, M5 antag inactive, CHRM4 agonist inactive and CHRM4 PAM inactive.
For Cc1c(CCOC(=O)C23CC4CC(CC(C4)C2)C3)sc[n+]1Cc1ccccc1 the results were CHRM4 antagonist inactive, M5 ag inactive, M5 PAM inactive, M5 antag inactive, CHRM4 agonist inactive and CHRM4 PAM inactive.
`O[C@H]1C[C@H](c2ccccc2)N(Cc2cccs2)C[C@@H]1n1cc(C2CC2)nn1` gave CHRM4 antagonist inactive, M5 ag inactive, M5 PAM inactive, M5 antag inactive, CHRM4 agonist inactive and CHRM4 PAM inactive.
Cc1ccc(S(=O)(=O)N2[C@H](CC(=O)c3ccc(Cl)c(Cl)c3)OC[C@@H]2C)cc1 was read as CHRM4 antagonist inactive, M5 ag inactive, M5 PAM inactive, M5 antag inactive, CHRM4 agonist inactive and CHRM4 PAM inactive.
`Clc1ccc(-c2nnc(CSc3nnc(-c4cccs4)n3Cc3ccccc3)o2)cc1` gave CHRM4 antagonist 30.0, M5 ag inactive, M5 PAM inactive, M5 antag 28.6, CHRM4 agonist inactive and CHRM4 PAM inactive.
Cc1cc(SCC(=O)NCC2CCCO2)nc2ccccc12 (configuration not stated) was read as CHRM4 antagonist inactive, M5 ag 23.3, M5 PAM inactive, M5 antag inactive, CHRM4 agonist inactive and CHRM4 PAM inactive.
COc1cc(C2Nc3cc(Cl)c(S(N)(=O)=O)cc3S(=O)(=O)N2)cc(OC)c1OC (configuration not stated) was read as CHRM4 antagonist inactive, M5 ag inactive, M5 PAM inactive, M5 antag inactive, CHRM4 agonist inactive and CHRM4 PAM 23.9.
Screening O=C(Cn1cnc2c(nnn2Cc2ccccc2)c1=O)c1ccccc1 returned CHRM4 antagonist inactive, M5 ag inactive, M5 PAM inactive, M5 antag inactive, CHRM4 agonist inactive and CHRM4 PAM 18.
For CN1CCN(CC#CCC(O)(c2ccccc2)C2CCCC2)CC1 (configuration not stated) the results were CHRM4 antagonist inactive, M5 ag inactive, M5 PAM inactive, M5 antag inactive, CHRM4 agonist inactive and CHRM4 PAM inactive.
For C[N+]1(CC(=O)OC2CCCCCCCCCCC2)CCCC1 the results were CHRM4 antagonist 35, M5 ag inactive, M5 PAM inactive, M5 antag inactive, CHRM4 agonist inactive and CHRM4 PAM inactive.
